Experimental data reported in ChEMBL document CHEMBL5126625, “Discovery of AZD4831, a Mechanism-Based Irreversible Inhibitor of Myeloperoxidase, As a Potential Treatment for Heart Failure with Preserved Ejection Fraction” (J Med Chem, 2022).
≈ marks a conversion by molar mass, not a printed value.

Experiments:
[1] = Drug uptake in human hepatocytes assessed as covalent binding measured per mg protein; type: ADME, cell-based, Hepatocyte
Outline: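 [14C]-labelled compound incubated with human hepatocytes; covalently bound radioactivity expressed as pmol per mg protein.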

[2] = Oral bioavailability in Beagle dog measured up to 24 hrs by LC-MS/MS analysis; type: ADME, organism-based, Canis lupus familiaris; details: in vivo
[3] = Apparent permeability of the compound across apical to basolateral side in human Caco-2 cells at 10 uM by LC-MS/MS analysis
[4] = Toxicity in male rat assessed as NOAEL by 6 months toxicology study; details: in vivo, 4380 h
Outline: (§1)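 Pivotal 6-month repeat-dose toxicology study in rats with daily dosing up to 125 mg/kg/day. Males and females were assessed separately, and a NOAEL was assigned for each sex.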

[5] = tested on: Mus musculus; assay: In vivo inhibition of MPO in peritoneal lavage of zymosan-induced neutrophilic peritonitis BALB/c mouse model at 0.01 to 10 umol/kg, po administered 2 hrs prior to zymosan injection and measured after 2 hrs by chemiluminescence assay; type: functional, organism-based; details: dose 0.01-10 µmol/kg, time 4.0 hrs, DDE = dose-dependent effect
Outline: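 BALB/c mice given 10, 1, 0.1 or 0.01 µmol/kg orally 2 h before intraperitoneal zymosan. Peritoneal lavage collected 2 h later and peroxidase activity quantified by chemiluminescence; neutrophils dominate the infiltrate, so activity attributed to MPO.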

[6] = physchem; details: phosphate buffer, pH 7.4
[7] = Oral bioavailability in Wistar Han rat measured up to 24 hrs by LC-MS/MS analysis; type: ADME, organism-based; details: in vivo
[8] = Lipophilicity, log D of the compound; details: octanol/water
[9] = target: Voltage-gated inwardly rectifying potassium channel KCNH2 (Homo sapiens, UniProt Q12809)
[10] = Toxicity in female rat assessed as NOAEL by 6 months toxicology study; details: in vivo, 4380 h; outline: as §1
[11] = Toxicity in dog assessed as body weight by 9 months toxicology study; design: species or system Canis lupus familiaris; details: in vivo, 6570 h
Outline: (§2)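 Pivotal 9-month repeat-dose toxicology study in dogs at doses up to 100 mg/kg/day, with food consumption, body weight and pathology monitored.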

[12] = target: Cytochrome P450 2C19 (Homo sapiens, UniProt P33261); assay: Inhibition of human recombinant CYP2C19 using coumarin as substrate preincubated with enzyme for 10 mins followed by NADPH addition and measured after 20 to 50 mins by fluorescence based method
[13] = target: Cytochrome P450 2C9 (Homo sapiens, UniProt P11712); assay: Inhibition of human recombinant CYP2C9 using coumarin as substrate preincubated with enzyme for 10 mins followed by NADPH addition and measured after 20 to 50 mins by fluorescence based method
[14] = target: Cytochrome P450 2D6 (Homo sapiens, UniProt P10635); assay: Inhibition of CYP2D6 (unknown origin) using coumarin as substrate preincubated with enzyme for 10 mins followed by NADPH addition and measured after 20 to 50 mins by fluorescence based method
[15] = Toxicity in dog assessed as NOAEL by 9 months toxicology study; design: species or system Canis lupus familiaris; details: in vivo, 6570 h
Outline: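 Pivotal 9-month repeat-dose toxicology study in dogs with daily dosing up to 100 mg/kg/day. Endpoints included food consumption, body weight and pathology. The NOAEL was assigned from these findings.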

[16] = Toxicity in rat bone marrow by micronucleus test
[17] = target: Cytochrome P450 3A4 (Homo sapiens, UniProt P08684)
[18] = target: T1, Cytochrome P450 1A2 (Homo sapiens, UniProt P05177); assay: Inhibition of human recombinant CYP1A2 using coumarin as substrate preincubated with enzyme for 10 mins followed by NADPH addition and measured after 20 to 50 mins by fluorescence based method
T1 sequence (P05177 whole entry): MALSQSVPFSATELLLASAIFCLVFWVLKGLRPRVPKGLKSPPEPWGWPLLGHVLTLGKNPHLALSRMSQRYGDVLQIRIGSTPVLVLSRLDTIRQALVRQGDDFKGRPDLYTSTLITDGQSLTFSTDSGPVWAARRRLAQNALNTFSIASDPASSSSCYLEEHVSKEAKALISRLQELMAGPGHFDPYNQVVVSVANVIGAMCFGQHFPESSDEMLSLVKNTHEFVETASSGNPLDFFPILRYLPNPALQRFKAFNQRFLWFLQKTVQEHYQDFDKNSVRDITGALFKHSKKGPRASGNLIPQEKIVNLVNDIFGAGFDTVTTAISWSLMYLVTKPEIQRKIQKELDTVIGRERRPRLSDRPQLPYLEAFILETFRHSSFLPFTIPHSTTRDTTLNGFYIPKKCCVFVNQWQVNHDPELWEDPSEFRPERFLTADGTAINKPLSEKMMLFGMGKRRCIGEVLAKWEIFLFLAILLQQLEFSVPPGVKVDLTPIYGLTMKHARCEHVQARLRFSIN

[19] = Toxicity in dog assessed as food intake by 9 months toxicology study; design: species or system Canis lupus familiaris; details: in vivo, 6570 h; outline: as §2

Cytochrome P450 2C19, sequence (P33261 whole entry): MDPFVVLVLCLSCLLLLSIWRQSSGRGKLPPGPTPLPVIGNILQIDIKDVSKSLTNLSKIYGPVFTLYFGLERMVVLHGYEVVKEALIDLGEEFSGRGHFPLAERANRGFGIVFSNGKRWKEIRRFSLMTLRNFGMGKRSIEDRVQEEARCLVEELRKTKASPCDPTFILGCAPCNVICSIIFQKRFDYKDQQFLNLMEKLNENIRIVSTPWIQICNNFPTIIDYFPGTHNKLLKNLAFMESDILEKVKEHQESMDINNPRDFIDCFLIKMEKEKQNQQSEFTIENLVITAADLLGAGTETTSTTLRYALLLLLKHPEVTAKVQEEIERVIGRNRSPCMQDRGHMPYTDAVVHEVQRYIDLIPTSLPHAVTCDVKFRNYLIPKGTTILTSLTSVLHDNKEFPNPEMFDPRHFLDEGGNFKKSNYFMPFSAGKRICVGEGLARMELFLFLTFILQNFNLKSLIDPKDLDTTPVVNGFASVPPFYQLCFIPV
Cytochrome P450 2C9, sequence (P11712 whole entry): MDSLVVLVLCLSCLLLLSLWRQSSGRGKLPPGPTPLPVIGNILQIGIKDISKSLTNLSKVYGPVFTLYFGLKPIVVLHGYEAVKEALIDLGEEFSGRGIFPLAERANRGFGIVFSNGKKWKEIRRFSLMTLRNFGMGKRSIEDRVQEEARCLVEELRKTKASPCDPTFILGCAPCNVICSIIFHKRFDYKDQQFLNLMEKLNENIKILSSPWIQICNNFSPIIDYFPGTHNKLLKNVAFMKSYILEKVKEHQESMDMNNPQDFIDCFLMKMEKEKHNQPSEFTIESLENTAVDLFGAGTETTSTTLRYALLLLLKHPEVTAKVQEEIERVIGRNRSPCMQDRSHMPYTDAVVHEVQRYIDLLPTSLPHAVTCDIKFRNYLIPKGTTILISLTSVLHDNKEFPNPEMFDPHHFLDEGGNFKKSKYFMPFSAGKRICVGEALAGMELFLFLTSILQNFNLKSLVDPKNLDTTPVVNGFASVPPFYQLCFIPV
Cytochrome P450 2D6, sequence (P10635 whole entry): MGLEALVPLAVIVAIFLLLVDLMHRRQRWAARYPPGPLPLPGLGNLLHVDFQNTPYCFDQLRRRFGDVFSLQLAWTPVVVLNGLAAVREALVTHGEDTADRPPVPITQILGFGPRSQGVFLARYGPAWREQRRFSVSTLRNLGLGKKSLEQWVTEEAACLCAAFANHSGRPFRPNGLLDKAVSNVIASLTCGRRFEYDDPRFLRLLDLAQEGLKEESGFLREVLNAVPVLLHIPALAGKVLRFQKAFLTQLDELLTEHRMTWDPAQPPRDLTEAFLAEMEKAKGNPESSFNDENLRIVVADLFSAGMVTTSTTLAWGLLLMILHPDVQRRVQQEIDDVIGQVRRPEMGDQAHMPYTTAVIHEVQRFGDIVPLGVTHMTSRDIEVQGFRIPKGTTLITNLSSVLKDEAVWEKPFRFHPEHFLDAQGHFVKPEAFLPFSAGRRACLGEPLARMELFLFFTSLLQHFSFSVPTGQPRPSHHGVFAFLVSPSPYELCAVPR
Voltage-gated inwardly rectifying potassium channel KCNH2, sequence (Q12809 whole entry): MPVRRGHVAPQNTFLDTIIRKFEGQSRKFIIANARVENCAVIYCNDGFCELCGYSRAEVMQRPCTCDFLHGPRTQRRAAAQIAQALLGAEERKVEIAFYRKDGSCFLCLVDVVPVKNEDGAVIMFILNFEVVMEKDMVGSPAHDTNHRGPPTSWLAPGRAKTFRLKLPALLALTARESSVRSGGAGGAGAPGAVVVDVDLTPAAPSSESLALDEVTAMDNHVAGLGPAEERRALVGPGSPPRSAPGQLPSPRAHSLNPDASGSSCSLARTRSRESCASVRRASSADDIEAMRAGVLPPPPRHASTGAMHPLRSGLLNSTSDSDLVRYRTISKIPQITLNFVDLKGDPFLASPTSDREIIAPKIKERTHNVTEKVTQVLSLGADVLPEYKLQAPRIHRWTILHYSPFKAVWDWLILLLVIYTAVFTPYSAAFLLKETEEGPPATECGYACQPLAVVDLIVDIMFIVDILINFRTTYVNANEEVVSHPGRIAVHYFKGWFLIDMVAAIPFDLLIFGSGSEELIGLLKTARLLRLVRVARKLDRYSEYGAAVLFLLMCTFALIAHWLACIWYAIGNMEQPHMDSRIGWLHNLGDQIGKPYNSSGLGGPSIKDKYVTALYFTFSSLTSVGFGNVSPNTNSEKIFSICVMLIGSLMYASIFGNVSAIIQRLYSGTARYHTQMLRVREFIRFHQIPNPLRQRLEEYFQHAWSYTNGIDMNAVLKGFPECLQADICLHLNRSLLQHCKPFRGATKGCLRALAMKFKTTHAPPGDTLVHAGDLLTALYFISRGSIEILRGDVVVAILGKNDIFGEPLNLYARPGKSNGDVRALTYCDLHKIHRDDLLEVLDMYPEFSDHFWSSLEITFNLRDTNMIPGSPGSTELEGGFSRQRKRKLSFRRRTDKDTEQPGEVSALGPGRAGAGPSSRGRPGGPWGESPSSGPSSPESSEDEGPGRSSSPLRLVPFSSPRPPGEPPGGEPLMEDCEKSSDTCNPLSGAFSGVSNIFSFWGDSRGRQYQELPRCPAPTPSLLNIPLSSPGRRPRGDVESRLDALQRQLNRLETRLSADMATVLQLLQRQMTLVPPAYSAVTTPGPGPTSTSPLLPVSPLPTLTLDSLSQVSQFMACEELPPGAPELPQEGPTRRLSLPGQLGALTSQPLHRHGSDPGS
Cytochrome P450 3A4, sequence (P08684 whole entry): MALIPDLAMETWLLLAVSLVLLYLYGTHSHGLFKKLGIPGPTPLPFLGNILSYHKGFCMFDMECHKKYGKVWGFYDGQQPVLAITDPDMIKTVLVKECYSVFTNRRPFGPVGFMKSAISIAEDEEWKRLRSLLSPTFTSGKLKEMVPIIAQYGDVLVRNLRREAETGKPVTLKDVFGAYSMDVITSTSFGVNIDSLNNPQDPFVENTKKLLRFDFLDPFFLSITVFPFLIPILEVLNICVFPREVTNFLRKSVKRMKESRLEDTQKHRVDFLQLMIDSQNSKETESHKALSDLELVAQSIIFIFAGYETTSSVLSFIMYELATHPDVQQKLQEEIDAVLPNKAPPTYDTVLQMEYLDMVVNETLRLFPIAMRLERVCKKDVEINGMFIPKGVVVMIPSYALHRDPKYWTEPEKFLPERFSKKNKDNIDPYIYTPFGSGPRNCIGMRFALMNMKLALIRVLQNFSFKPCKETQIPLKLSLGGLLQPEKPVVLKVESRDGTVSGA

For C[C@@H](N)c1cc(Cl)ccc1Cn1c(=S)[nH]c(=O)c2[nH]ccc21, the Drug uptake [1] was 56 pmol, the bioavailability [2] was 52% and the Papp A→B at 10 µM [3] was 11 ×10⁻⁶ cm/s. The NOAEL [4] was 125 mg/kg/day, the inhibition [5] was “Dde” and the solubility thermodynamic at 18 h [6] was 270 µM (≈ 90.4 µg/mL). The bioavailability [7] was 61%, the logD [8] was 1.2 and the IC50 [9] was 21 µM. The NOAEL [10] was 125 mg/kg/day, the Activity [11] was “Non-Toxic” and the IC50 [12] was over 30 µM. It also gave an IC50 [13] of over 30 µM, an IC50 [14] of over 30 µM and an NOAEL [15] of 100 mg/kg/day. For the same compound, the Activity [16] was “Non-Toxic”, the IC50 [17] was 6 µM and the IC50 [18] was over 30 µM. The Activity [19] was “Non-Toxic”.
